# M18AAP inhibitor = blocks P. falciparum M18 aspartyl aminopeptidase. inhibition, % at 7.35 µM. 290,000 compounds, 1.2% hits. recombinant PfM18AAP, H-Glu-NHMec fluorogenic cleavage. AID 1822;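 active means inhibition above the campaign mean inhibition over all tested compounds plus 3 SD, cut at about 28% in these data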;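 further: 0% = plate median of test compound wells and 100% = 2 mM ZnCl2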
# NS3 helicase inh = blocks Hepatitis C virus NS3 helicase unwinding. NS3 helicase DNA unwinding, Cy5 molecular beacon fluorescence. inhibition, % at 10.9 µM. 290,000 compounds, 0.56% hits. AID 1800;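 active means inhibition above the mean of all tested compounds plus 3 SD, set per campaign, cut at about 35% in these data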;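 further: 0% = DMSO wells and 100% = thioflavine S control wells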
#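 System: Hepatitis C virus NS3 helicase domain fragment enzyme | Reagent: Annealed dual-labelled DNA beacon duplex, ATP-started | Compound dosing: 10.9 µM single point, 0.8% DMSO | Incubation: 1 h reaction at 25 °C, ATP-initiated | Technique: Cy5 fluorescence | Evaluation: Percent inhibition from t60/t0 fluorescence ratio | Benchmarks: Low DMSO, high thioflavine S at 110 µM | Replication: Singlicate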
# HCV core dimer = blocks dimerization of HCV core protein | 300,000 compounds, 0.33% hits | inhibition, % at 5 µM | AID 1899 | TR-FRET GST/Flag-core106 dimerization, 1536-well;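 active means inhibition above the mean of all tested compounds plus 3 SD, set per screening campaign, cut at about 45% in these data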
#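 System: GST/Flag-tagged HCV core106 proteins. Incubation: compound-protein-antibody incubation 4 h at 22.5 °C. Technique: HTRF with 340 nm excitation, 617/671 nm emission. Medium: KF-containing HEPES buffer, pH 7.45, DTT, CHAPS, BSA. Read-out: inhibition (%) from 671 over 617 nm ratio. Also added: Eu(K)-anti-GST 90 ng/mL plus XL665-anti-Flag 1 µg/mL.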
# ZTA DNA inh = ZTA (EBV) inhibition in EBNA-1 counter-screen | 320,000 compounds, 0.15% hits | ZTA-DNA binding, fluorescence polarization | inhibition, % at 11 µM | AID 2234; in the data active means inhibition above about 33%
# Target sequence (P03206 whole entry, looked up): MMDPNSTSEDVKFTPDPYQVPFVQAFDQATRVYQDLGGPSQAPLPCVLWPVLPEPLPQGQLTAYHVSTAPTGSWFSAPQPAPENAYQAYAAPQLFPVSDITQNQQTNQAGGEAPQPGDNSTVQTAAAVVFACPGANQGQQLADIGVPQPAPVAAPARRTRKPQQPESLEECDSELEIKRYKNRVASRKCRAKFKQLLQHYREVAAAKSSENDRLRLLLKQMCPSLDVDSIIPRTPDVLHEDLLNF
# ALR inh = inhibitors of human sulfhydryl oxidase ALR; 290,000 compounds, 3.8% hits; AID 485317; purified ALR, DTT oxidation, H2O2 HRP-luminol luminescence; P55789; inhibition, % (concentration not given with the values);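 active means mean replicate inhibition above about 79%, with every replicate also reaching it, limit read from the data; inconclusive means only one of the two criteria met; inactive means mean below limit and not every replicate reaching it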
# Target sequence (P55789 whole entry, looked up): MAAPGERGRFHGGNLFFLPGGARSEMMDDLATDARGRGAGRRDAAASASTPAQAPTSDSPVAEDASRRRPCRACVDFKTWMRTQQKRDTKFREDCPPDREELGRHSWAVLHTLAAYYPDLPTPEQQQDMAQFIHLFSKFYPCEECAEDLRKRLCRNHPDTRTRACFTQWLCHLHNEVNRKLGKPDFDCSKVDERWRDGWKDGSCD
# EBNA-1 inhibitor = blocks EBNA-1 binding to DNA; EBNA-1 DNA binding, fluorescence polarization; inhibition, % at 14.8 µM; 300,000 compounds, 0.34% hits; AID 1950; in the data active means inhibition above about 28%
# Numbers without * were called inactive; ? = inconclusive; / = not tested or not shown. Rows were chosen to be rich in hits. Some 5.2% of all compounds tested hit in one or more screens of this group.
SMILES,M18AAP inhibitor,NS3 helicase inh,HCV core dimer,ZTA DNA inh,ALR inh,EBNA-1 inhibitor
CCCCCC(=O)Nc1ccc(-c2csc(N)n2)cc1,3,6,-2,22,99*,2
COc1ccc(NC(=O)c2ccco2)cc1NC(=O)c1ccccc1[N+](=O)[O-],1,-2,0,-8,2,-13
O=C(O)/C=C\C(=O)Nc1ccccc1C#Cc1ccccc1,-1,-2,2,8,?,8
Cn1c(CSCc2ccc(Cl)c(Cl)c2)n[nH]c1=S,17,6,-4,3,90*,-4
CCOCCCNC(=S)Nc1ccc2nc(N3CCOCC3)cc(C)c2c1,26,19,-19,-4,99*,-19
CC1CCN(C(=O)N2c3ccccc3Sc3ccccc32)CC1,14,8,10,4,89*,1
CCOC(=O)/C=c1\s/c(=C\c2ccc(C(F)(F)F)cc2)c(=O)n1CC(=O)NCc1ccco1,-4,21,54*,1,-5,-19
O=C(CSc1nnc(-c2ccco2)o1)c1ccc[nH]1,7,19,63*,7,98*,3
O=C1C(=O)N(CCCN2CCOCC2)C(c2ccc([N+](=O)[O-])cc2)/C1=C(/O)c1ccc2c(c1)OCO2 (stereo not given),31*,-4,-3,-14,49,4
Cc1cccc(-c2cc3c(N=O)c4ccccc4c-3n[nH]2)c1,-3,-3,3,-6,-2,30*
Cc1cc(C)nc(Nc2n[nH]c(-c3ccc(N)cc3)n2)n1,5,-11,-15,-11,99*,5
CCCc1c(O)nc(SCC(=O)NCCc2ccc(OC)c(OC)c2)[nH]c1=O,2,-3,-6,10,98*,6
CC(=O)NCc1ccc(S(=O)(=O)N/N=C/c2ccc(Br)cc2)cc1,-2,6,-4,-9,7,8
CC(=O)Oc1ccc(C(=O)Nn2cnnc2)cc1,15,6,0,-8,-11,-5
COc1ccccc1OCC(=O)Nn1c(=S)[nH]c2ncccc2c1=O,6,1,4,15,91*,15
COc1ccc2[nH]c3c(NCc4ccco4)ncnc3c2c1,5,3,-3,-6,98*,5
CCOC(=O)c1nncc(-c2ccccc2)n1,/,/,/,0,-5,/
Cc1ccccc1-c1nc(CS(=O)CC(=O)NCc2ccccc2)c(C)o1 (stereo not given),7,-3,7,-4,98*,2
O=c1[nH]c2cc3c(cc2cc1CN(Cc1ccco1)C(=S)NCCCN1CCOCC1)OCCO3,5,-36,-4,-3,-8,0
O=C(CN1CCOc2ccccc21)NCc1cccs1,2,5,2,1,99*,0
Cc1cccc(N2CCN(C(=O)c3ccc(NC4=NC5CS(=O)(=O)CC5S4)cc3)CC2C)c1 (stereo not given),5,-1,6,-1,72,7
COc1ccc2[nH]cc(CCNS(=O)(=O)c3ccc(F)cc3)c2c1,-5,4,-3,-1,22,2
COc1ccc(CNc2ccc(C(=O)O)cc2)cc1,0,7,-3,-12,-1,6
COc1cc(/C=N/n2c(-c3ccccc3)n[nH]c2=S)ccc1O,20,9,-3,-4,99*,-15
Cc1nc2ccc(-c3ccccc3)cc2o1,0,2,-6,-3,96*,-8
SMILES,M18AAP inhibitor,NS3 helicase inh,HCV core dimer,ZTA DNA inh,ALR inh,EBNA-1 inhibitor
Clc1ccccc1CSC1=NCCN1,-3,6,1,7,/,0
Cc1cc(C(=O)Nc2ccc(Nc3ccccc3)cc2)ccc1[N+](=O)[O-],6,-3,-16,-6,/,0
CCc1ccc2nc3c(c(C(=O)O)c2c1)CCC3,3,5,-2,-13,-11,5
CC1(C)CC(=O)C2=C(C1)Nc1[nH]c(=S)[nH]c(=O)c1C2c1ccccc1 (stereo not given),1,23,2,19,37,8
CC1=CC(=O)C=C(C)C1=NOC(=O)c1cccc([N+](=O)[O-])c1,0,2,-12,-6,100*,-4
COC(OC)c1nc(SCC(=O)Nc2cccc(Cl)c2)ncc1C(=O)O,-4,9,5,3,99*,11
O=C(Cn1cc(S(=O)(=O)N2CCCC2)c(S(=O)(=O)N2CCCC2)c1)NCc1ccco1,13,1,-6,8,-15,-3
Cc1ccc(Nc2nc(/N=C/N(C)C)n[nH]2)cc1C,-1,8,-19,-3,98*,4
COc1ccc(C(=O)CSc2[nH]c(=O)cc(C(F)(F)F)c2C#N)cc1,3,25,2,6,98*,-9
CCCc1ccc(-c2cc(C(=O)NN3CCOCC3)c3ccccc3n2)cc1,-7,-9,-2,15,-14,-3
O=C(O)C1CCN(C(=O)c2ccccc2N2C(=O)[C@@H]3Cc4c([nH]c5ccccc45)C(c4cccc(Cl)c4)N3C2=O)CC1 (stereo not given in full),4,-15,1,10,99*,-7
COc1cc(/C=N/Nc2nc3ccccc3[nH]2)cc(OC)c1O,23,0,-53,-15,99*,1
CCOC1=C/C(=C/c2c(N)n3nc(CC(=O)N4CCCC4)sc3nc2=O)C=CC1=O,6,8,-17,-10,99*,-5
COC(=O)CCC(=O)OC1(C)C(=O)C=C2C=C(C3CC3)N(c3ccc(CO)cc3)C=C2C1=O (stereo not given),/,/,69*,14,-20,-1
Cn1c(CC(=O)Nc2ccccc2)cc2ccccc21,-9,-3,4,-12,-23,4
CC1Cc2nc(SCC(=O)N3CCN(c4ccccc4)CC3)n(C)c(=O)c2S1 (stereo not given),-13,-2,10,-6,98*,-8
Cc1ccc(S(=O)(=O)N(C)CC(=O)N2CCCCCC2)cc1,-11,1,-12,-6,-26,7
CCn1c(SCC(=O)N2CCOCC2)nnc1C(C)NC(=O)c1ccccc1 (stereo not given),6,8,-14,-7,-3,-7
Cc1ccc(NC(=O)COc2ccc(-n3cnnn3)cc2)cc1C,5,1,18,13,-11,6
O=C(OCC(=O)c1ccccc1Cl)C1=NN(c2ccccc2)C(=O)CC1,/,/,/,/,-4,/
COc1ccc(N=c2ssnc2Cl)cc1,18,12,-7,4,20,1
CCCCc1c(O)nc(SCC(=O)Nc2ccc(C)cc2)n(-c2ccc(OC)cc2)c1=O,3,-11,-4,-2,99*,-5
CCc1noc(C)c1C(=O)OC(C)C(=O)Nc1cc([N+](=O)[O-])ccc1OC (stereo not given),/,/,1,2,-19,-4
Cn1nc(-c2ccc(Cl)cc2)c2cc(C(=O)N3CCOCC3)sc21,1,-12,6,-15,95*,6
O=C(Nc1ccc2c(c1)OCO2)N1CCN(Cc2ccco2)CC1,6,-11,6,-12,-11,8
CC(C)CCOc1ccc(C(=O)NCC(c2ccco2)N(C)C)cc1 (stereo not given),8,-2,10,-7,-2,-5
